Measurements from ChEMBL document CHEMBL4325839, “Design, synthesis and biological evaluations of quaternization harman analogues as potential antibacterial agents” (Eur J Med Chem, 2018).
≈ marks a conversion by molar mass, not a printed value. Calls of active or inactive are those of the source. The calls are words filed in the database; no cut-off is given here.

Columns and labels:
Ralstonia solanacearum [1] = assay: Antibacterial activity against Ralstonia solanacearum CGMCC 1.12711 measured after 12 to 14 hrs by double dilution method; type: functional
In short: (§1)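 Broth double-dilution MIC per NCCLS. Bacteria at 1×10^6 CFU/mL in Luria-Bertani medium. Compounds dissolved in DMSO as stock, then diluted in medium to 200, 100, 50, 25, 12.5, 6.25 and 3.125 nmol/mL (DMSO <0.5%); some also tested at 256–1 µg/mL. Incubated at 37 °C for 12–14 h. MIC read as lowest concentration giving visible growth inhibition.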

Bacillus subtilis = assay: Antibacterial activity against Bacillus subtilis 769 after 12 to 14 hrs by double dilution method; type: functional
[2] = Thermal stability of the compound at 2 ug/ml at 37 degC after 6 hrs by UHPLC-ESI-MS/MS analysis; type: physicochemical
In short: (§2)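 Sample held at 25 °C 0 h, 37 °C 6 h or 65 °C 6 h, then 5 µL injected on UHPLC coupled to ESI-QTOF MS/MS at 0.4 mL/min; sample 2 µg/mL with mobile phase A 10% acetonitrile (ampicillin sodium) or 1 µg/mL with 35% acetonitrile (test compound); residual parent compound monitored.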

Staphylococcus aureus [3] = assay: Antibacterial activity against methicillin-resistant Staphylococcus aureus ATCC 43300 after 12 to 14 hrs by double dilution method; type: functional; in short: as §1
Staphylococcus aureus [4] = assay: Antibacterial activity against Staphylococcus aureus CGMCC 1.8721 after 12 to 14 hrs by double dilution method; type: functional
Bacillus cereus = assay: Antibacterial activity against Bacillus cereus CGMCC 1.1846 after 12 to 14 hrs by double dilution method; type: functional
[5] = Thermal stability of the compound at 2 ug/ml at 65 degC after 6 hrs by UHPLC-ESI-MS/MS analysis; type: physicochemical; in short: as §2
Escherichia coli = assay: Antibacterial activity against Escherichia coli CGMCC 1.1636 after 12 to 14 hrs by double dilution method; type: functional
Staphylococcus aureus [6] = assay: Antibacterial activity against methicillin-resistant Staphylococcus aureus after 48 hrs by broth microtube dilution method; type: functional
[7] = Cytotoxicity against […] MARC145 cells assessed as cell viability at 8 ug/ml by MTT assay; type: cell-based; conditions: chlorocebus aethiops, read-out: Activity
[8] = Cytotoxicity against human L02 cells assessed as cell viability at 8 ug/ml by MTT assay; type: cell-based; conditions: read-out: Activity
In short: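 MTT viability assay on normal cells (MARC 145 monkey kidney, L02 human hepatocyte) exposed to 8 µg/mL; MTT in PBS then 4 h at 37 °C, 5% CO2; formazan dissolved in DMSO with 15 min shaking; absorbance at 540 nm; viability = treated/untreated absorbance × 100%.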

Staphylococcus aureus [9] = assay: Antibacterial activity against Staphylococcus aureus after 18 hrs; type: functional
Ralstonia solanacearum [10] = assay: Protection against Ralstonia solanacearum-induced infection in eggplant leaf at 8 ug/ml after 3 days relative to control; type: functional
Ralstonia solanacearum [11] = assay: Bactericidal activity against Ralstonia solanacearum CGMCC 1.12711 assessed as cell shrinkage at 0.5 MIC after 1 hr by scanning electron microscopy analysis; type: functional, organism-based
Staphylococcus aureus [12] = assay: Bactericidal activity against methicillin-resistant Staphylococcus aureus ATCC 43300 assessed as cell shrinkage at 0.5 MIC after 1 hr by scanning electron microscopy analysis; type: functional, organism-based
[13] = Thermal stability of the compound at 1 ug/ml at 37 degC after 6 hrs by UHPLC-ESI-MS/MS analysis; type: physicochemical; in short: as §2
Staphylococcus aureus [14] = assay: Bactericidal activity against methicillin-resistant Staphylococcus aureus ATCC 43300 assessed as cell wall disintegration at 0.5 MIC after 1 hr by scanning electron microscopy analysis; type: functional, organism-based
[15] = Thermal stability of the compound at 1 ug/ml at 65 degC after 6 hrs by UHPLC-ESI-MS/MS analysis; type: physicochemical; in short: as §2
Ralstonia solanacearum [16] = assay: Bactericidal activity against Ralstonia solanacearum CGMCC 1.12711 assessed as cell wall disintegration at 0.5 MIC after 1 hr by scanning electron microscopy analysis; type: functional, organism-based
Staphylococcus aureus [17] = assay: Antibacterial activity against multidrug-resistant Staphylococcus aureus XU212 after 24 hrs; type: functional; conditions: XU212, 24 h
Staphylococcus aureus [18] = assay: Antibacterial activity against multidrug-resistant Staphylococcus aureus 1199B after 24 hrs; type: functional
Staphylococcus aureus [19] = assay: Antibacterial activity against methicillin-resistant Staphylococcus aureus EMRSA15 after 24 hrs; type: functional; conditions: EMRSA15, 24 h

## CC1(C)S[C@@H]2[C@H](NC(=O)[C@H](N)c3ccccc3)C(=O)N2[C@H]1C(=O)[O-].[Na+] [AMPICILLIN SODIUM]
Ralstonia solanacearum [1]
  MIC: 3.12 µM
Bacillus subtilis
  MIC: 1.56 µM
[2]
  Stability: Unstable
Staphylococcus aureus [3]
  MIC: 50 µM
Staphylococcus aureus [4]
  MIC: 3.12 µM
Bacillus cereus
  MIC: 200 µM
[5]
  Stability: Unstable
Escherichia coli
  MIC: 3.12 µM

## Cc1ccc2[nH]c3c[n+](C)ccc3c2c1.[I-]
Staphylococcus aureus [6]
  MIC: 4 µg/mL

## COC(=O)c1ccc(-c2c3[nH]c4ccc(OC)cc4c3cc[n+]2Cc2ccc(C(F)(F)F)cc2)cc1
Ralstonia solanacearum [1]
  MIC: 25 µM
Bacillus subtilis
  MIC: 25 µM
[7]
  viability at 8 ug/ml: 93.2%
Staphylococcus aureus [3]
  MIC: 25 µM
[8]
  viability at 8 ug/ml: 71.6%
Staphylococcus aureus [4]
  MIC: 25 µM
Bacillus cereus
  MIC: 25 µM
Escherichia coli
  MIC: 200 µM

## Cc1nccc2c1[nH]c1ccccc12 [HARMAN]
Staphylococcus aureus [9]
  MIC: 1000 µg/mL (≈ 5490 µM)

## FC(F)(F)c1ccc(C[n+]2ccc3c([nH]c4ccccc43)c2-c2ccco2)cc1
Ralstonia solanacearum [1]
  MIC: 25 µM
Bacillus subtilis
  MIC: 25 µM
[7]
  viability at 8 ug/ml: 87.1%
Staphylococcus aureus [3]
  MIC: 25 µM
[8]
  viability at 8 ug/ml: 76.2%
Staphylococcus aureus [4]
  MIC: 25 µM
Bacillus cereus
  MIC: 50 µM
Escherichia coli
  MIC: 50 µM

## COc1ccc2[nH]c3c(-c4ccc5c(c4)OCO5)[n+](Cc4ccc(C(F)(F)F)cc4)ccc3c2c1.[Br-]
Ralstonia solanacearum [1]
  MIC: 25 µM
Bacillus subtilis
  MIC: 25 µM
Ralstonia solanacearum [10]
  Activity: 81.3%
Ralstonia solanacearum [11]
  Activity: Active
Staphylococcus aureus [12]
  Activity: Active
[13]
  Stability: Stable
[7]
  viability at 8 ug/ml: 103%
Staphylococcus aureus [3]
  MIC: 12.5 µM
[8]
  viability at 8 ug/ml: 84.6%
Staphylococcus aureus [4]
  MIC: 25 µM
Staphylococcus aureus [14]
  Activity: Active
[15]
  Stability: Stable
Ralstonia solanacearum [16]
  Activity: Active
Bacillus cereus
  MIC: 25 µM
Escherichia coli
  MIC: 50 µM

## O=c1ccc2nccc3c4ccccc4n1c23 [CANTHIN-6-ONE]
Staphylococcus aureus [17]
  MIC: 8 to 64 µg/mL (≈ 36.3 to 291 µM)
Staphylococcus aureus [18]
  MIC: 8 to 64 µg/mL (≈ 36.3 to 291 µM)
Staphylococcus aureus [19]
  MIC: 8 to 64 µg/mL (≈ 36.3 to 291 µM)
